High-throughput results from PubChem BioAssay.
Sampled rows, rich in hits. Any-hit rate of the full collection: about 3.1%.
KCNQ1 pot = potentiators or activators of KCNQ1 channel, primary screen, cell-based, thallium flux, high-throughput. CHO-K1 KCNQ1, thallium flux FluxOR fluorescence; hits give high values. actives 0.35% (n = 310,000). B-score at 10 µM. AID 2648, 2010;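 active means fluorescence ratio B-score, a plate-corrected score, at least three library SD, with initial intensity B-score within 5 SD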
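assay system = KCNQ1-transfected CHO-K1 cells | medium = assay buffer with matched DMSO | probe or stimulus = depolarizing K+/Tl+ stimulus, K2SO4 and Tl2SO4 each 12.5 mM in 5x stock | dosing = single dose | incubation = dye 90 min, compound 20 min, room temperature | detection = kinetic FluxOR fluorescence, 10 s baseline plus 110 s post-stimulus | evaluation = ratio B score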
KCNK3 inh = human KCNK3 channel inhibitors, primary screen, CHO cells, FluxOR thallium flux, B-score. actives 0.84% (n = 340,000). B-score at 10 µM. FluxOR fluorescence; hits give low values;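 active means B-score under library mean minus 4 SD, starting fluorescence ratio at most library mean plus 5 SD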;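 further: more negative B-score means stronger inhibition of thallium flux through KCNK3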
KCNQ1 block = inhibitors of human KCNQ1 channel, primary screen, cell-based, thallium flux, high-throughput | B-score at 10 µM | CHO-K1 KCNQ1, FluxOR thallium flux fluorescence; hits give high values | actives 1.3% (n = 310,000) | Potassium voltage-gated channel subfamily KQT member 1 (Homo sapiens), P51787;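 active means compounds whose thallium flux B-score, printed positive for inhibition, exceeds three library SD while starting fluorescence stays within three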;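 further: channel opened by potassium depolarization with thallium stimulus after 20 min compound exposure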
hERG protect = hERG rescue from dofetilide block, primary screen, cell-based, CHO-hERG, FluxOR thallium flux, dofetilide IC70 | dofetilide IC70 present | activation (rescue from dofetilide block), less the hit threshold, % at 10 µM | actives 0.51% (n = 310,000) | AID 1511, 2009;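 active means activation above the mean of controls blocked by dofetilide plus 5 SD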;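 further: thallium influx through hERG after potassium depolarization seen as dye fluorescence rise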
Target sequence (Q12809 whole entry, looked up): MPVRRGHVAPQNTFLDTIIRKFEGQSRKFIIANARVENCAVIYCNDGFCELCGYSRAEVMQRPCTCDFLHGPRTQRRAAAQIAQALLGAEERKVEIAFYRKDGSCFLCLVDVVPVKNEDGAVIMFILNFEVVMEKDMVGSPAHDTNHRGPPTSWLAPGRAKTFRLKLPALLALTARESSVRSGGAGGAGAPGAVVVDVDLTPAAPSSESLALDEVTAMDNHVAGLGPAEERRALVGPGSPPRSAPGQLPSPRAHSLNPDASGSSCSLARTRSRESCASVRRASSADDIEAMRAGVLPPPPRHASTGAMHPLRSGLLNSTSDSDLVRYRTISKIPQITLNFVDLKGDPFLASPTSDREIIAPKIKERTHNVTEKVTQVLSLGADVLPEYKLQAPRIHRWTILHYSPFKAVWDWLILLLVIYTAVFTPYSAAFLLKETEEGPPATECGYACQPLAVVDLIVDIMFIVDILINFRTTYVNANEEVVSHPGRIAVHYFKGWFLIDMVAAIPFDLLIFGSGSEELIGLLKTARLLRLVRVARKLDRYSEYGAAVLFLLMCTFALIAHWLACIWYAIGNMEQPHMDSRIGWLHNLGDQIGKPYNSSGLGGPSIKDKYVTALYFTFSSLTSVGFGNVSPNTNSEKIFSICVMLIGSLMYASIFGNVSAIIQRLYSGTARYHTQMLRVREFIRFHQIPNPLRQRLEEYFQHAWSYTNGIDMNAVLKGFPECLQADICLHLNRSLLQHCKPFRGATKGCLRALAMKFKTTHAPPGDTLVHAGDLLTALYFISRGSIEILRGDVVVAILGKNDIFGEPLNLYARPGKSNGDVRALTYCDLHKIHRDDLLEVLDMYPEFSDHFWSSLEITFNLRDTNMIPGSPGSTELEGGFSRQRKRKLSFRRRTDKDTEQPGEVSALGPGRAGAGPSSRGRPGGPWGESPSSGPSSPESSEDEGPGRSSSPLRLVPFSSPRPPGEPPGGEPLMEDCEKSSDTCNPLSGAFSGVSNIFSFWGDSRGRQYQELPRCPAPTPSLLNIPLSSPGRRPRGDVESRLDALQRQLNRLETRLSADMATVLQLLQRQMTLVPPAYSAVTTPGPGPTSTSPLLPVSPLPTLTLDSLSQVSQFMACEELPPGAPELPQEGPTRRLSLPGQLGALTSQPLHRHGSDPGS
KCNK9 inh = KCNK9 potassium channel inhibitors, primary screen, HEK293 cells, thallium flux; Potassium channel subfamily K member 9 (Homo sapiens), Q9NPC2; FluxOR thallium flux fluorescence; hits give low values; B-score at 10 µM; actives 1.2% (n = 310,000); AID 488922, 2010;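 active means ratio B-score over 3 SD below the library mean, with starting fluorescence within 5 SD of its mean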;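 further: negative B-score means less thallium flux so channel inhibition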
KCNK3 inh conf = retest of human KCNK3 channel inhibitors, confirmation, CHO cells, FluxOR thallium flux, triplicate. ratio percent of control, % at 10 µM. AID 651638, 2012. shares compounds with KCNK3 inh. FluxOR fluorescence; 0% buffer, 100% carvedilol maximal block. actives 99% (n = 2,400);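 active means ratio percent of control, averaged over triplicates, above buffer control mean plus 5 SD, cut at about 64% in these data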;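 further: ratio is the fluorescence rise from min to max over baseline after thallium stimulus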
KCNK3 uninduced = thallium flux inhibition in non-induced cells, primary screen, counter-screen for KCNK3 inhibitor project, cell-based, non-induced KCNK3 line, FluxOR thallium, triplicate; shares compounds with KCNK3 inh; non-induced KCNK3 parental cells; hits give low values; thallium flux ratio (lower = more inhibition) at 10 µM; actives 40% (n = 2,400);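 active means thallium flux ratio, averaged over three wells, more than 5 SD below the buffer control mean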;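 further: host cells are CHO cells without KCNK3 induction; ratio is peak minus trough fluorescence over baseline then normalized to buffer controls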
* hit, by the source's call.

What do the screens show for `O=C(COC(=O)Cc1c(F)cccc1Cl)NC(=O)Nc1ccccc1F`?
KCNK3 inh: inactive

How did Cc1ccc(NC(=O)/C=C/c2ccco2)cc1S(=O)(=O)N1CCCCCC1 do in these assays?
KCNQ1 pot: inactive; KCNK3 inh: -9.4*; KCNQ1 block: inactive; hERG protect: -6; KCNK9 inh: inactive; KCNK3 inh conf: 124*; KCNK3 uninduced: 0.12*

How did Cc1nnc(SCC(=O)Nc2nsc(-c3ccc(C(C)(C)C)cc3)n2)s1 do in these assays?
KCNQ1 pot: inactive; KCNK3 inh: -9.9*; KCNQ1 block: inactive; hERG protect: -14; KCNK9 inh: inactive; KCNK3 inh conf: 102*; KCNK3 uninduced: inactive

What do the screens show for `COc1ccccc1C(c1nnnn1Cc1ccccc1)N1CCN(c2nc3ccccc3s2)CC1` (centres undefined)?
KCNQ1 pot: inactive; KCNK3 inh: inactive; KCNQ1 block: inactive; hERG protect: -7; KCNK9 inh: inactive

Results for CCC(C)N(C(=O)CSc1nnc2ccccn12)C1CCS(=O)(=O)C1 (centres undefined) ?
KCNK3 inh: inactive

What do the screens show for `COc1ccc(-c2cc(C(=O)Nc3ccccc3N3CCOCC3)c3ccccc3n2)cc1OC`?
KCNQ1 pot: inactive; KCNK3 inh: -8.7*; KCNQ1 block: inactive; hERG protect: -19; KCNK9 inh: inactive; KCNK3 inh conf: 95*; KCNK3 uninduced: 0.13*

How did CCOc1ccc(S(=O)(=O)N2CCC(C(=O)NCc3ccccc3CN3CCCC3)CC2)cc1 do in these assays?
KCNK3 inh: inactive

How did O=C(NCc1ccco1)c1ccc2c(c1)N(Cc1ccccc1)CCS2 do in these assays?
KCNQ1 pot: inactive; KCNK3 inh: inactive; KCNQ1 block: inactive; hERG protect: -13; KCNK9 inh: inactive

What do the screens show for `O=C(c1ccccn1)N(Cc1ccco1)C1(C(=O)NC2CCCC2)CCCCC1`?
KCNQ1 pot: inactive; KCNK3 inh: inactive; KCNQ1 block: inactive; hERG protect: -7; KCNK9 inh: inactive

What do the screens show for `COC(=O)c1cc(NC(=O)c2ccccc2)c(=O)oc1C/C=N\OCc1ccc(Cl)cc1Cl`?
KCNQ1 pot: inactive; KCNK3 inh: -11*; KCNQ1 block: 13*; hERG protect: -13; KCNK9 inh: inactive; KCNK3 inh conf: 116*; KCNK3 uninduced: 0.13*

How did CC1CCCCC1NC(=O)c1ccc2c(c1)[nH]c(=O)n2C1CCCC1 (centres undefined) do in these assays?
KCNQ1 pot: inactive; KCNK3 inh: -9.5*; KCNQ1 block: inactive; hERG protect: -8; KCNK9 inh: inactive; KCNK3 inh conf: 105*; KCNK3 uninduced: inactive

Results for Cc1ccc2nc(-c3ccc(NC(=S)NC4CC(C)(C)NC(C)(C)C4)cc3)sc2c1 ?
KCNQ1 pot: inactive; KCNK3 inh: -15*; KCNQ1 block: 8*; hERG protect: -32; KCNK9 inh: inactive; KCNK3 inh conf: 125*; KCNK3 uninduced: 0.15*

How did CN1CCN(Cc2cccc(Oc3ccccc3)c2)CC1 do in these assays?
KCNQ1 pot: inactive; KCNK3 inh: inactive; KCNQ1 block: inactive; hERG protect: -10; KCNK9 inh: inactive

How did COC(=O)c1c(NC(=O)CSc2nnnn2-c2ccccc2)sc2c1CCCC2 do in these assays?
KCNQ1 pot: inactive; KCNK3 inh: -9.4*; KCNQ1 block: inactive; hERG protect: -3; KCNK9 inh: inactive; KCNK3 inh conf: 96*; KCNK3 uninduced: inactive

How did COCCn1c(/C=C/c2ccccc2)nc2ccccc21 do in these assays?
KCNQ1 pot: inactive; KCNK3 inh: -8.8*; KCNQ1 block: inactive; hERG protect: -9; KCNK9 inh: inactive; KCNK3 inh conf: 83*; KCNK3 uninduced: inactive

How did COc1ccc(C)cc1NC(=O)c1cccc(C(=O)Nc2cc(C)ccc2OC)c1 do in these assays?
KCNQ1 pot: inactive; KCNK3 inh: -11*; KCNQ1 block: inactive; hERG protect: -7; KCNK9 inh: -8*; KCNK3 inh conf: 106*; KCNK3 uninduced: inactive

How did CC(=O)Oc1ccc(C23c4ccccc4C2(OC(C)=O)c2cc(OC(C)=O)ccc23)cc1 (centres undefined) do in these assays?
KCNK3 inh: inactive

How did COC(=O)C(Cc1csc2ccc(Cl)cc12)NC(=O)c1ccc(Cl)cc1 (centres undefined) do in these assays?
KCNQ1 pot: inactive; KCNK3 inh: -10*; KCNQ1 block: inactive; hERG protect: 4; KCNK9 inh: inactive; KCNK3 inh conf: 140*; KCNK3 uninduced: 0.14*

What do the screens show for `Cc1ccc(C)c(N2CCN(C(=O)CCC(=O)N3CCOc4ccc(Cl)cc43)CC2)c1`?
KCNQ1 pot: inactive; KCNK3 inh: -10*; KCNQ1 block: inactive; hERG protect: -5; KCNK9 inh: inactive; KCNK3 inh conf: 122*; KCNK3 uninduced: 0.15*

What do the screens show for `COC(=O)c1cccc(N2C(=O)C(Cl)=C(N3CCOCC3)C2=O)c1`?
KCNQ1 pot: inactive; KCNK3 inh: -9.7*; KCNQ1 block: inactive; hERG protect: -1; KCNK9 inh: inactive; KCNK3 inh conf: 67*; KCNK3 uninduced: inactive

How did COc1ccccc1-c1cc(C(F)(F)F)n2ncc(C(=O)N3CCc4ccccc4C3)c2n1 do in these assays?
KCNQ1 pot: inactive; KCNK3 inh: inactive; KCNQ1 block: inactive; hERG protect: -11; KCNK9 inh: inactive

Results for CC1CCc2ccccc2N1C(=O)c1cccs1 (centres undefined) ?
KCNQ1 pot: inactive; KCNK3 inh: -8.9*; KCNQ1 block: inactive; hERG protect: -11; KCNK9 inh: inactive; KCNK3 inh conf: 69*; KCNK3 uninduced: inactive

What do the screens show for `O=C(NCCSc1c[nH]c2ccccc12)c1ccc(Br)o1`?
KCNQ1 pot: inactive; KCNK3 inh: -11*; KCNQ1 block: inactive; hERG protect: -9; KCNK9 inh: -7.9*; KCNK3 inh conf: 98*; KCNK3 uninduced: inactive

How did CC1(C)CC(N2CCN(Cc3ccccc3)CC2)=CC(=[N+]2CCCCC2)C1 do in these assays?
KCNQ1 pot: inactive; KCNK3 inh: inactive; KCNQ1 block: inactive; hERG protect: -12; KCNK9 inh: inactive
